# ChEMBL document CHEMBL4024799, “Synthesis and Biological Characterization of Aryl Uracil Inhibitors of Hepatitis C Virus NS5B Polymerase: Discovery of ABT-072, a trans-Stilbene Analog with Good Oral Bioavailability” (J Med Chem, 2018)
# Columns and labels:
# [1] = Inhibition of HCV genotype 1b BK NS5B RNA dependent RNA polymerase assessed as reduction in [3H]UTP incorporation in to RNA preincubated for 15 mins followed by [3H]UTP addition measured after 3 hrs by microbeta scintillation counting method; parameters: species or system Hepatitis C virus (isolate BK)
# Procedure, shortened: (§1)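 NS5B polymerase from genotype 1a (H77) or 1b (BK); formation of RNA product measured as 3H-UTP incorporation by scintillation counting; IC50 calculated with a standard IC50 equation.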
# [2] = Aqueous solubility of the compound at pH 7.2; assay type: physicochemical; details: buffer
# [3] = Stability in human liver microsomes assessed as parent compound remaining after 30 mins; assay type: ADME, microsome; details: read-out: Stability
# Procedure, shortened: (§2)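 Compound incubated 30 min with human or rat liver microsomes; percent of parent compound remaining reported.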
# [4] = Passive permeability of the compound by PAMPA; assay type: physicochemical; details: read-out: permeability
# Hepatitis C virus [5] = assay: Antiviral activity against HCV genotype 1b Con1 infected in human HuH7 cells harboring HCV subgenomic bicistronic replicon after 3 days in presence of 40% human plasma by luciferase reporter gene assay; assay type: functional, cell-based, Hepacivirus hominis; details: genotype 1b Con1, Huh-7, 72 h
# Procedure, shortened: (§3)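 Subgenomic genotype 1a (H77) or 1b (Con1) replicons carrying firefly luciferase, transfected into Huh-7 cells. Replication inhibition was read as luciferase level in cell lysate on a luminometer and reported as EC50. Runs were done without human plasma or with 40% human plasma added, to assess inhibitor–protein binding.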
# [6] = Inhibition of HCV genotype 1a H77 NS5B RNA dependent RNA polymerase assessed as reduction in [3H]UTP incorporation in to RNA preincubated for 15 mins followed by [3H]UTP addition measured after 3 hrs by microbeta scintillation counting method; parameters: species or system Hepatitis C virus (isolate H77); procedure, shortened: as §1
# [7] = Stability in rat liver microsomes assessed as parent compound remaining after 30 mins; assay type: ADME, microsome; details: read-out: Stability; procedure, shortened: as §2
# Hepatitis C virus [8] = assay: Antiviral activity against HCV genotype 1b Con1 infected in human HuH7 cells harboring HCV subgenomic bicistronic replicon after 3 days by luciferase reporter gene assay; assay type: functional, cell-based, Hepacivirus hominis; details: genotype 1b Con1, Huh-7, 72 h; procedure, shortened: as §3
# [9] = Oral bioavailability in Sprague-Dawley rat at 5 mg/kg; assay type: ADME, organism-based; details: in vivo
# Procedure, shortened: (§4)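 Sprague-Dawley rats, n = 3 per experiment; solution in DMSO:PEG400 (1:9, v/v) given IV or oral; 5 mg/kg for both routes, and 30 mg/kg oral; plasma t1/2, Vss, clearance, Cmax, AUC and F% determined.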
# [10] = Plasma clearance in Sprague-Dawley rat at 5 mg/kg, iv; assay type: ADME, organism-based; procedure, shortened: as §4
# [11] = Half life in Sprague-Dawley rat at 5 mg/kg, po; assay type: ADME, organism-based; details: in vivo; procedure, shortened: as §4
# Hepatitis C virus [12] = assay: Antiviral activity against HCV genotype 1a H77 infected in human HuH7 cells harboring HCV subgenomic bicistronic replicon after 3 days by luciferase reporter gene assay; assay type: functional, cell-based, Hepacivirus hominis; details: genotype 1a H77, Huh-7, 72 h; procedure, shortened: as §3
# [13] = AUC in Sprague-Dawley rat at 5 mg/kg, po; assay type: ADME, organism-based; details: in vivo; procedure, shortened: as §4
# [14] = Cmax in Sprague-Dawley rat at 5 mg/kg, po; assay type: ADME, organism-based; parameters: dose 5 mg/kg, route oral; details: in vivo; procedure, shortened: as §4
# Rattus norvegicus = assay: Time at which plasma concentration stays above HCV genotype 1b Con1 replicon EC50 in Sprague-Dawley rat at 5 mg/kg, po
# [15] = Plasma concentration in Sprague-Dawley rat at 5 mg/kg, po up to 8 hrs; assay type: ADME, organism-based; procedure, shortened: as §4
# Hepatitis C virus [16] = assay: Antiviral activity against HCV genotype 1a H77 infected in human HuH7 cells harboring HCV subgenomic bicistronic replicon after 3 days in presence of 40% human plasma by luciferase reporter gene assay; assay type: functional, cell-based, Hepacivirus hominis; details: genotype 1a H77, Huh-7, 72 h; procedure, shortened: as §3
# [17] = Ratio of plasma concentration in Sprague-Dawley rat at 5 mg/kg, po to EC50 for HCV genotype 1b Con1 infected in human HuH7 cells harboring HCV subgenomic bicistronic replicon
Structure (SMILES),IC50 [1] [nM],solubility ([2]; read-out: solubility) [µM],remaining at 0.5 h [3] [%],Papp [4] [×10⁻⁶ cm/s],EC50 (Hepatitis C virus [5]) [nM],IC50 [6] [nM],remaining at 0.5 h [7] [%],EC50 (Hepatitis C virus [8]) [nM],bioavailability [9] [%],clearance [10] [mL/min/kg],half-life [11] [min],EC50 (Hepatitis C virus [12]) [nM],AUC [13] [ng·h/mL],Cmax [14] [ng/mL],solubility [2] [µM],Time (Rattus norvegicus) [h],concentration at 8 h [15] [nM],EC50 (Hepatitis C virus [16]) [nM],Ratio [17]
COc1c(COc2ccc(NS(C)(=O)=O)cc2)cc(N2CCC(=O)NC2=O)cc1C(C)(C)C,167,3,> 85,7.47,321,100,80,53,,,,,,,,,,,
COc1c(CCc2ccc(NS(C)(=O)=O)cc2)cc(N2CCC(=O)NC2=O)cc1C(C)(C)C,40.3,18.8,2.5,4.06,91.3,26.5,1.6,39.1,,,,,,,,,,,
COc1c(C2CC2c2ccc(NS(C)(=O)=O)cc2)cc(N2CCC(=O)NC2=O)cc1C(C)(C)C (stereo unspecified),514,18.8,26.5,2.8,431,267,32.3,56,,,,,,,,,,,
COc1c(NC(=O)c2ccc(NS(C)(=O)=O)cc2)cc(N2CCC(=O)NC2=O)cc1C(C)(C)C,46,32.8,> 85,0.22,21,8.8,> 85,29,,,,,,,,,,,
COc1c(C(=O)N(C)c2ccc(NS(C)(=O)=O)cc2)cc(N2CCC(=O)NC2=O)cc1C(C)(C)C,273,> 50,64,0.25,,140,83,1550,,,,,,,,,,,
COc1c(/C=C(\C)c2ccc([N+](=O)[O-])cc2)cc(N2CCC(=O)NC2=O)cc1C(C)(C)C,16.7,< 2,18.5,0.58,82.8,4.9,36.5,12.4,,,,,,,,,,,
COc1c(/C=C/c2ccc(NS(C)(=O)=O)c(F)c2)cc(-n2ccc(=O)[nH]c2=O)cc1C(C)(C)C,,15.5,,,5.3,,,2.1,76,6.33,222,13.8,10400,,,,,,
COc1c(C#Cc2ccc(NS(C)(=O)=O)cc2)cc(N2CCC(=O)NC2=O)cc1C(C)(C)C,3,2.3,35.8,0.83,29.8,1.1,50,3.9,14,31.7,180,,350,60,,,,,
COc1c(/C=C/c2ccc(NS(C)(=O)=O)cc2)cc(-n2cc(F)c(=O)[nH]c2=O)cc1C(C)(C)C,,15.5,,,59.4,,,9.6,52,14.2,222,89,3120,,,,,,
COc1c(C(=O)Nc2ccc(NS(C)(=O)=O)cc2)cc(N2CCC(=O)NC2=O)cc1C(C)(C)C,21.7,< 1.5,> 85,0.25,22,10.8,> 85,19,,25,,,50,,,,,,
COc1c(CNc2ccc(NS(C)(=O)=O)cc2)cc(N2CCC(=O)NC2=O)cc1C(C)(C)C,270,90.8,67,0.41,,80,58,522,,,,,,,,,,,
COc1c(/C=C/c2ccc(NS(C)(=O)=O)cc2)cc(N2CCC(=O)NC2=O)cc1C(C)(C)C,0.7,,48.1,0.92,3.1,0.3,33.5,1.1,18,10.7,138,3.1,1520,260,10.3,8,> 200,50,>60
